Assay results taken from ChEMBL document CHEMBL1649306, “Arylimidamide DB766, a potential chemotherapeutic candidate for Chagas' disease treatment” (Antimicrob Agents Chemother, 2010).
Calls of active or inactive are those of the source. The calls are words filed in the database; no cut-off is given here.

Key:
[1] = tested on: Trypanosoma cruzi; test: Antitrypanosomal activity against Trypanosoma cruzi Y bloodstream forms infected in Swiss-Webster mouse assessed as reduction in parasite-induced weight loss in mouse at 25 mg/kg/day, ip administered 5 days postinfection for 10 consecutive days measured on day 120; assay type: functional, organism-based
Procedure, shortened: (§1)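 Body weight of infected, treated mice followed from 0 to 120 dpi.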

[2] = tested on: Trypanosoma cruzi; test: Antitrypanosomal activity against bloodstream forms of Trypanosoma cruzi Y after 24 hrs by light microscopy in presence of 50% mouse blood; assay type: functional, organism-based
Procedure, shortened: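 Bloodstream trypomastigotes kept at 4°C for 24 h in freshly isolated 50% mouse blood with serial dilutions (up to 32 μM). Motile live parasites counted in a Neubauer chamber by light microscopy; IC50 calculated as concentration reducing parasite number by 50%.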

[3] = tested on: Trypanosoma cruzi; test: Antitrypanosomal activity against Trypanosoma cruzi Y bloodstream forms infected in Swiss-Webster mouse assessed as reduction in parasite-induced weight loss in mouse at 100 mg/kg/day, po administered 5 days postinfection for 10 consecutive days measured on day 120; assay type: functional, organism-based; procedure, shortened: as §1
[4] = tested on: Trypanosoma cruzi; test: Antitrypanosomal activity against Trypanosoma cruzi Y bloodstream forms infected in Swiss-Webster mouse assessed as decrease in parasite-induced cardiac inflammation in mouse at 100 mg/kg/day, ip administered 5 days postinfection for 10 alternate days measured after 14 days postinfection; assay type: functional, Heart; set-up: scale not given: the % may be the effect or the level left; conditions: route intraperitoneal
[5] = tested on: Trypanosoma cruzi; test: Antitrypanosomal activity against Trypanosoma cruzi Y epimastigotes after 24 hrs by light microscopy; assay type: functional, organism-based
Procedure, shortened: (§2)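 Epimastigotes from 5-day exponential cultures, 5 × 10^6 parasites/ml in LIT medium, incubated at 28°C up to 96 h with DB766 0 to 32 μM or Bz 0 to 250 μM. Counted daily in a Neubauer chamber. IC50 averaged from at least three determinations in duplicate.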

[6] = Toxicity in […] mouse assessed as mortality at cumulative dose of 100 mg/kg, ip measured after 48 hrs; assay type: organism-based; set-up: dose 100 mg/kg, route intraperitoneal; conditions: in vivo, read-out: Activity
Procedure, shortened: (§3)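 Uninfected 8–10-week-old female and male Swiss Webster and C3H/He (H-2k) mice injected i.p. on day 1 every 2 h with escalating doses: 5, 15, 30, 50 and 100 mg/kg (cumulative 20, 50, 100, 200 mg/kg). Toxic and subtoxic signs inspected on days 2–3 per OECD guidelines; tolerated dose set at 48 h.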

[7] = tested on: Trypanosoma cruzi; test: Antitrypanosomal activity against Trypanosoma cruzi 762 epimastigotes after 24 hrs by light microscopy; assay type: functional, organism-based; conditions: Trypanosoma cruzi, 762, 24 h; procedure, shortened: as §2
[8] = tested on: Trypanosoma cruzi; test: Antitrypanosomal activity against Trypanosoma cruzi 956 epimastigotes after 24 hrs by light microscopy; assay type: functional, organism-based; conditions: Trypanosoma cruzi, 956, 24 h; procedure, shortened: as §2
[9] = tested on: Trypanosoma cruzi; test: Antitrypanosomal activity against Trypanosoma cruzi Y amastigotes infected in Swiss-Webster CM cells assessed as parasite DNA to host cell nucleus ratio at 10 ug/ml after 1 hr by fluorescence and transmission electron microscopy analysis; assay type: functional
[10] = tested on: Trypanosoma cruzi; test: Antitrypanosomal activity against Trypanosoma cruzi Y infected in Swiss-Webster mouse assessed as decrease in parasite-induced weight loss at 100 mg/kg/day, ip administered 5 days post-infection for 10 consecutive days measured on day 120; assay type: functional, organism-based; procedure, shortened: as §1
[11] = tested on: Trypanosoma cruzi; test: Antitrypanosomal activity against Trypanosoma cruzi Y bloodstream forms infected in Swiss-Webster mouse assessed as decrease in parasite load at 50 mg/kg/day, ip administered 5 days postinfection for 10 consecutive days measured after 8 days; assay type: functional; set-up: scale not given: the % may be the effect or the level left; conditions: route intraperitoneal
Procedure, shortened: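 Eight-week-old male Swiss mice infected i.p. with 10^4 Y-strain bloodstream trypomastigotes; parasitemia-positive mice only (n ≥ 6). Dosing i.p. (0.2 ml) daily for 10 consecutive days from parasitemia onset (5 dpi). Parasitemia at the 8 dpi peak counted by Pizzi-Brener method; reduction relative to infected untreated group.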

[12] = tested on: Trypanosoma cruzi; test: Antitrypanosomal activity against Trypanosoma cruzi Y infected in Swiss-Webster mouse assessed as decrease in parasite-induced weight loss at 100 mg/kg/day, po administered 5 days post-infection for 10 consecutive days measured on day 120; assay type: functional, organism-based; procedure, shortened: as §1
[13] = tested on: Trypanosoma cruzi; test: Antitrypanosomal activity against Trypanosoma cruzi Columbian bloodstream forms infected in C3H mouse assessed as decrease in parasite load at 25 mg/kg/day, ip administered 21 days postinfection measured on day 44; assay type: functional; set-up: scale not given: the % may be the effect or the level left; conditions: route intraperitoneal
Procedure, shortened: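 C3H/He mice infected i.p. with 10^2 Colombian strain bloodstream forms. Treatment started at parasitemia onset (21 dpi) with daily doses for 10 treatments, 0.1 ml i.p. Parasitemia measured by the Pizzi-Brener method; n ≥ 6 parasitemic mice per group.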

[14] = tested on: Trypanosoma cruzi; test: Antitrypanosomal activity against Trypanosoma cruzi Columbian bloodstream forms infected in C3H mouse assessed as decrease in parasite-induced cardiac inflammation at 100 mg/kg/day, ip administered 5 days postinfection for 10 consecutive days measured after 43 days; assay type: functional, Heart; set-up: scale not given: the % may be the effect or the level left; conditions: route intraperitoneal
Procedure, shortened: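 Male C3H/He mice infected i.p. with 5 × 10^3 Colombian strain bloodstream forms, given 100 mg/kg/day i.p. daily for 10 days. At 43 dpi, H&E-stained 3 μm heart sections scored for amastigote nests and infiltrates (>10 mononuclear cells) over at least 100 fields. Three sections each from at least three mice.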

[15] = tested on: Trypanosoma cruzi; test: Antitrypanosomal activity against Trypanosoma cruzi Columbian bloodstream forms infected in C3H mouse assessed as reduction in parasite-induced weight loss at 50 mg/kg/day, ip administered 5 days postinfection for 10 consecutive days measured after 120 days; assay type: functional, organism-based; procedure, shortened: as §1
[16] = tested on: Trypanosoma cruzi; test: Antitrypanosomal activity against Trypanosoma cruzi 855 epimastigotes after 24 hrs by light microscopy; assay type: functional, organism-based; conditions: Trypanosoma cruzi, 855, 24 h; procedure, shortened: as §2
[17] = tested on: Mus musculus; test: Cytotoxicity against Swiss-Webster mouse assessed as effect on creatine kinase at 100 mg/kg/day measured after 14 days postinfection; assay type: organism-based; conditions: in vivo, 336 h
[18] = tested on: Trypanosoma cruzi; test: Antitrypanosomal activity against Trypanosoma cruzi Y bloodstream forms infected in Swiss-Webster mouse assessed as decrease in parasite load at 25 mg/kg/day, ip administered 8 days postinfection measured on day 2; assay type: functional; set-up: scale not given: the % may be the effect or the level left; conditions: route intraperitoneal
Procedure, shortened: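 Male Swiss mice infected i.p. with 10^4 Y strain bloodstream forms. Given 0.2 ml i.p. at 5 and 8 dpi, or daily for 10 days from 5 dpi; reference drug given by gavage. Parasitemia measured by the Pizzi-Brener method, cumulative mortality checked daily to 120 dpi, n ≥ 6 per group.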

[19] = tested on: Trypanosoma cruzi; test: Antitrypanosomal activity against bloodstream forms of Trypanosoma cruzi Y infected in Swiss mouse cardiomyocytes assessed as parasite crista dilation at 10 ug/ml after 2 hrs by transmission electron microscopy; assay type: functional, organism-based
Procedure, shortened: (§4)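 Y-strain bloodstream trypomastigotes treated 2 to 24 h at 37°C. Fixed 60 min at 4°C in 2.5% glutaraldehyde in 0.1 M cacodylate, pH 7.2. Postfixed 1 h at 4°C in 1% OsO4 with 0.8% potassium ferricyanide. Acetone-dehydrated, Epon-embedded, sections stained with uranyl acetate and lead citrate, ultrastructure examined by TEM.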

[20] = Cytotoxicity against Swiss-Webster mouse cardiomyocytes after 24 hrs by MTT assay; assay type: cell-based, Cardiomyocyte; conditions: read-out: LC50
Procedure, shortened: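 Primary embryonic cardiomyocytes from Swiss mice, uninfected, incubated 24 h or 72 h at 37°C, 5% CO2, with 0 to 96 μM in DMEM. MTT read at 490 nm; LC50 taken as concentration reducing viability by 50%; at least three experiments in duplicate.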

[21] = tested on: Trypanosoma cruzi; test: Antitrypanosomal activity against bloodstream forms of Trypanosoma cruzi Y infected in Swiss mouse cardiomyocytes assessed as parasite mitochondrial swelling at 10 ug/ml after 24 hrs by transmission electron microscopy; assay type: functional, organism-based; procedure, shortened: as §4
[22] = tested on: Mus musculus; test: Toxicity in […](H-2k) mouse assessed as mortality at cumulative dose of 200 mg/kg, ip measured after 48 hrs; assay type: organism-based; set-up: dose 200 mg/kg, route intraperitoneal; conditions: in vivo; procedure, shortened: as §3

CC(C)Oc1cc(NC(=N)c2ccccn2)ccc1-c1ccc(-c2ccc(NC(=N)c3ccccn3)cc2OC(C)C)o1
Activity [1]: inactive | IC50 [2]: 710 nM | Activity [3]: Active | Activity [4]: 78% | IC50 [5]: 70 nM | IC90 [5]: 220 nM | mortality at 48 h [6]: 80% | IC50 [7]: 60 nM | IC90 [7]: 180 nM | IC50 [8]: 160 nM | IC90 [8]: 320 nM | Ratio [9]: 2.1 | Activity [10]: inactive | Activity [11]: 98% | Activity [12]: inactive | Activity [13]: 73% | Activity [14]: 75% | Activity [15]: Active | IC50 [16]: 90 nM | IC90 [16]: 330 nM | Activity [17]: Non-toxic | Activity [18]: 78% | Activity [19]: Active | CC50 at 24 h [20]: > 32000 nM | Activity [21]: Active | Activity [22]: Non-toxic
